Experimental data pooled from the literature.
Each line is one published result; the experiments were not run side by side.
AKT2: RAC-beta serine/threonine-protein kinase (AKT2, Homo sapiens, UniProt P31751)
PDK1: [Pyruvate dehydrogenase (acetyl-transferring)] kinase isozyme 1, mitochondrial (PDK1, Homo sapiens, UniProt Q15118)

Structure (SMILES)	target	test	conditions	measurement	value
C=CC(=O)N1CCC(COCC(=O)N2CCN(c3nc(-c4cnc(N)nc4C(F)F)nc(N4CCOC[C@@H]4C)n3)CC2)CC1	AKT2	binding, competition with immobilised ligand	1 µM	remaining binding	100%
Cc1cc(NC(=O)c2cccc(NC(=O)/C=C/CN(C)C)c2)ccc1Nc1nccc(-c2cccnc2)n1	Mast/stem cell growth factor receptor Kit (KIT, Homo sapiens, UniProt P10721)	binding, competition with immobilised ligand	1 µM	remaining binding	4.1%
O=C(c1ccccc1)c1ccc(Oc2ccc(C(=O)C(Cl)Cl)cc2[N+](=O)[O-])cc1	PDK1	enzyme activity, inhibitor, ATP luminescence	10 µM	inhibition	36.9%
CNc1ncc2c(/C=C/C(=O)N3CCC(OC)CC3)nn(Cc3cccc(C(F)(F)F)c3)c2n1	Vascular endothelial growth factor receptor 1 (FLT1, Homo sapiens, UniProt P17948)	enzyme activity, inhibitor, radiometric	1 µM	remaining activity	95%
CC(=O)Nc1ccc(Oc2ccc(C(=O)C(Cl)Cl)cc2[N+](=O)[O-])cc1	PDK1	enzyme activity, inhibitor, ATP luminescence	10 µM	inhibition	22.7%
COc1cc(-c2cncc3c2CN(C)Cc2cc(N4CCNCC4)ccc2-3)cc(OC)c1OC	AKT2	enzyme activity, inhibitor	1 µM	remaining activity	132%
O=C(c1ccc(Oc2ccc3c(c2)OCO3)c([N+](=O)[O-])c1)C(Cl)Cl	PDK1	enzyme activity, inhibitor, ATP luminescence	10 µM	inhibition	20.3%
Cc1cc([C@@H](C)Nc2ccccc2C(=O)O)c2nc(N3CCC(F)(F)CC3)c(C#N)c(=O)n2c1	Casein kinase I isoform gamma-2 (CSNK1G2, Homo sapiens, UniProt P78368)	binding, competition with immobilised ligand	1 µM	remaining binding	100%
Cc1ncsc1-c1ccc(CNC(=O)[C@@H]2C[C@@H](O)CN2C(=O)[C@@H](NC(=O)CCCCCCCCNC(=O)CN2CCN(C(=O)c3ccc(Nc4nc(C5CC5)cn5c(-c6cn[nH]c6)cnc45)c(F)c3)CC2)C(C)(C)C)cc1	Mitogen-activated protein kinase kinase kinase 19 (MAP3K19, Homo sapiens, UniProt Q56UN5)	cell-free assay, competition with immobilised ligand	1 µM	inhibition	> 65%
